Screening data as filed in PubChem BioAssay.
Only some compounds are listed: those with a hit (about 9.4% of all), similar ones and a draw of the others.
L major viab = Leishmania major promastigote growth inhibition, primary screen. inhibition, % at 10 µM. hit rate 9% among 200,000. Leishmania major promastigotes, resazurin fluorescence viability; in the data active means inhibition above about 50%;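 further: promastigotes grown with compound for 44 hours at 28 °C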
T cruzi repl = inhibitors of intracellular T. cruzi growth, primary screen, luminescence, NIH3T3 host cells | T. cruzi beta-gal in NIH3T3, 90 h | hit rate 1.4% among 300,000 | inhibition, % (test concentration not listed);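 active means mean inhibition across valid replicates above about 55%, limit read from the data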;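 further: signal also drops with host cell toxicity which is not excluded here; 0% = plate median of DMSO wells and 100% = zero luminescence signal; higher percent means less beta-gal luminescence so fewer parasites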
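System: Mouse NIH/3T3 fibroblasts infected with β-gal-expressing T. cruzi Tulahuen C4 | Quantity: NIH/3T3 cells, 5,000 per well | Reagent: 5000 reporter trypomastigotes per well | Dosing: Compound pinned at 50 nL/well, DMSO | Schedule: 3 h host attachment, then at least 90 h co-culture | Detection: GalScreen luminescence, 60 min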
Beta apoptosis = inhibitors of cytokine-induced beta cell apoptosis, primary screen, luminescence; INS-1E cytokine-induced death, ATP luminescence, 48 h; percent of positive-control rescue, neutral wells zero; protection from apoptosis, % (test concentration not listed); hit rate 0.8% among 300,000;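 active means Every replicate reaches about 75%, or at least half do and their mean reaches it too, limit read from the data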;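 further: 0% = cytokine-treated negative control wells and 100% = positive control rescue; higher means more ATP so stronger rescue from cytokine killing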
SKKanGAS inh = S. pyogenes SKKanGAS growth inhibitors in kanamycin, primary screen, streptokinase expression inhibitor project, SKKanGAS strain, BacTiter-Glo luminescence; AID 1662, 2009; 6 h; inhibition, % at 7.5 µM; hit rate 1.3% among 300,000;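 active means mean replicate score, as percent of positive control median, at least 50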;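 further: strain carries kanamycin resistance gene driven by streptokinase promoter and grows in 40 µg/ml kanamycin; loss of luminescence reflects streptokinase promoter inhibition or plain growth inhibition; 0% = median of DMSO wells and 100% = positive control at its reference dose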
CSC inhib = cancer stem cell viability inhibitors, primary screen, luminescence | hit rate 1.1% among 300,000 | cancer stem cell-like cells viability | inhibition, % at 7.5 µM; in the data active means inhibition above about 75%; tested in HMLE shEcad cells
Mdm2 MdmX PPI = inhibitors of human Mdm2-MdmX association, primary screen, cell-based, luminescence, split luciferase, SaOS-2, uHTS. Protein Mdm4 (Homo sapiens) + E3 ubiquitin-protein ligase Mdm2 (Homo sapiens), …. SaOS-2 split-luciferase Mdm2/MdmX complementation. inhibition, % at 8 µM. hit rate 3% among 330,000. AID 485346, 2010;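 active means inhibition of at least 50% at 8 µM in the primary screen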
Target sequence (O15151 whole entry, looked up): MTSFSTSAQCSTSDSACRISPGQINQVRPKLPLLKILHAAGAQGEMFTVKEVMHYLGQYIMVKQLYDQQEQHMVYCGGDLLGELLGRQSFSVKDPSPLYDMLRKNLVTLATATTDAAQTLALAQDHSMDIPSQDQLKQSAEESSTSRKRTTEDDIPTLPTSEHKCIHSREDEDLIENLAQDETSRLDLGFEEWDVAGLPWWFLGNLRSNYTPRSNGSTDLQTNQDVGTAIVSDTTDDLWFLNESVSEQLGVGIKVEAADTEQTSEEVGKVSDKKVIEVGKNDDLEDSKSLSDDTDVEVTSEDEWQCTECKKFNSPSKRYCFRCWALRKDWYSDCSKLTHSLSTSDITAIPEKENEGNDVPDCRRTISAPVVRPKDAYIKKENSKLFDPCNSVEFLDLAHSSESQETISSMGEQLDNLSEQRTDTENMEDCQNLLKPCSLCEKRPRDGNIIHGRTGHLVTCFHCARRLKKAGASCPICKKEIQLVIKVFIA
Target sequence (Q00987 whole entry, looked up): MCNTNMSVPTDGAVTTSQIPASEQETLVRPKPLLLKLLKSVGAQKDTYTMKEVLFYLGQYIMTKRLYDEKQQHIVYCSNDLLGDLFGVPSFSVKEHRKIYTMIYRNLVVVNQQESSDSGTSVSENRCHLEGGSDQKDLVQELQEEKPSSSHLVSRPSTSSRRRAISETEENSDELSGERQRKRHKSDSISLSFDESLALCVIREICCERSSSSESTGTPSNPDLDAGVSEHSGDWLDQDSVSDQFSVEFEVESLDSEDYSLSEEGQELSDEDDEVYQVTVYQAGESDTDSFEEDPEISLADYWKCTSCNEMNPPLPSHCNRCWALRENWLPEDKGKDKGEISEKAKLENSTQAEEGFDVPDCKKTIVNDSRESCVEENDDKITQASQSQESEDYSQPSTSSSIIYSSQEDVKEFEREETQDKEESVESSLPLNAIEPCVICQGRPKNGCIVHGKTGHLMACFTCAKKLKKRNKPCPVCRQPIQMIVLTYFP
The depositor's hits bear a star; ? = inconclusive; / = no result given.

SMILES	L major viab	T cruzi repl	Beta apoptosis	SKKanGAS inh	CSC inhib	Mdm2 MdmX PPI
Cn1c(C(=O)N2CCC(C(=O)N3CCN(Cc4ccc5c(c4)OCO5)CC3)CC2)cc2sccc21	8	1	14	1	-1	22
Cc1ccccc1C(=O)NCC(=O)O	2	-14	-2	20	-4	-11
CCN1CCN(Cc2ccc(NC(=O)c3cc(NC(=O)c4nccnc4N)cc(OC)c3)cc2C(F)(F)F)CC1	/	22	-12	1	-16	37
CC(C#N)(Nc1ccc(Cl)cc1)c1cccnc1 (stereo not given)	70*	-16	-1	2	49	-7
COc1ccc(CN(C)C2CCCCC2)cc1	87*	4	0	-7	-9	2
N#CCCN(C(=O)CSc1ccc2c(c1)OCCO2)c1ccc(F)cc1	87*	7	-5	-1	/	-4
COCCNCCCOc1ccc(Cl)cc1Br	65*	23	-6	-2	4	-12
CC(=O)c1cccc(NC(=O)C(OC(=O)c2cccc(S(=O)(=O)N(C)c3ccccc3)c2)c2ccccc2)c1 (stereo not given)	96*	-25	-1	7	-2	23
COc1ccc(-n2ncc(S(=O)(=O)c3ccccc3)c2-c2ccc(Cl)cc2)cc1	99*	41	30	17	44	24
CCOc1ccc(-n2c(-c3ccccc3)c[n+]3c2CCC3)cc1	94*	62*	104*	6	-5	39
COc1ccc(CCN(C)C(=O)CSc2nnnn2C)cc1OC	-4	-24	-4	1	6	17
CCN(C(=S)Nc1cc(S(=O)(=O)N2CCOCC2)ccc1Cl)c1cccc2ccccc12	65*	4	-7	2	-17	17
CCN(CC)S(=O)(=O)c1cccc(NC(=O)c2cc(-c3cccs3)nn2-c2ccccc2)c1	98*	22	?	8	3	5
C=C(C)CNC(=S)N/N=C1\CCCCc2ccccc21	99*	16	3	-7	44	17
CCCCC(O)(CCCC)C(=O)NN(C(=O)OCC)c1ccccc1	-2	-20	-5	5	-10	7
N#Cc1ccccc1OCC(=O)OCC(=O)Nc1ccc2c(c1)OCO2	/	/	-1	/	-7	14
Cc1ccccc1N1CCN(S(=O)(=O)c2nnc(NC(=O)c3ccc(F)cc3)s2)CC1	/	-17	11	34	15	46
O=C(CN(C(=O)c1csnn1)c1ccccc1Cl)NCCc1ccccc1	/	-10	-3	14	/	-10
CC(C)(C)N(Cc1ccccc1)C(=O)COC(=O)c1ccccc1SCC(=O)N1CCCC1	/	-2	-1	-7	-2	0
O=C(Nc1ccc(OC(F)(F)F)cc1)N1CCN(c2ccnc3cc(Cl)ccc23)CC1	/	64*	68	65*	64	22
O=C(NC1CCCCCC1)c1ccc(Cl)c(S(=O)(=O)N2CCOCC2)c1	/	-4	/	0	-2	5
O=C(Cn1cnc2c(NC(=O)OCc3ccccc3)ncnc21)NCc1ccccn1	/	/	4	/	-16	-31
Cc1cc(N2CCCC2)c(F)cc1/C=C\[N+](=O)[O-]	52*	13	/	6	/	/
CCC(C)c1ccccc1NC(=O)COC(=O)c1ccc2[nH]c3c(c2c1)CCCC3 (stereo not given)	35	0	7	4	107*	40
Cc1cc(N/N=C/c2ccncc2)nc2ccccc12	73*	23	/	11	/	/
SMILES	L major viab	T cruzi repl	Beta apoptosis	SKKanGAS inh	CSC inhib	Mdm2 MdmX PPI
C=CC[N+]1(CC(=O)NCc2ccc(NC(C)=O)cc2)CCOCC1	/	-5	-10	-1	-10	10
O=C(/C=C/c1ccccc1)c1ccc2c3c(cccc13)CC2	71*	5	/	-8	/	-3
O=C(NNC(=O)c1cc2cc3ccccc3nc2s1)c1ccc(F)cc1	-3	10	0	-13	-10	22
Cc1ccc(C(=O)NCC(=O)O)o1	-6	-5	-2	-2	-7	-5
CC(C)(C)c1nnc(N/N=C/c2cc(Br)ccc2O)n(N)c1=O	98*	-31	95*	78*	112*	/
Cc1cc(NC(=O)CN2CCC(n3nnc4cc(C(F)(F)F)ccc43)CC2)no1	36	-1	3	-8	0	10
COc1cccc(C(=O)Nc2nc(-c3ccccc3)c(-c3ccccc3)o2)c1	6	12	1	92*	20	23
O=C(NCc1ccco1)C(c1ccccc1F)N(Cc1cccnc1)C(=O)Cn1nnc2ccccc21 (stereo not given)	-4	66*	0	5	-10	2
O=S1(=O)[C@H]2C[C@H](CO)O[C@@]2(CO)CN1Cc1ccc(-c2ccc(F)cc2)cc1	/	/	/	/	/	25
Cn1c(N)c(C(=O)COC(=O)[C@@H]2CCCN2S(=O)(=O)c2ccc(Cl)cc2)c(=O)n(C)c1=O	-3	-3	/	4	-4	-3
Clc1ccc2oc(-c3ccccc3)cc(=NCCCN3CCOCC3)c2c1	99*	/	/	/	/	/
CCOc1cccc(OCCCCn2ccnc2)c1	87*	36	-2	-3	27	0
NS(=O)(=O)c1ccc(NCc2ccccc2OCc2ccccc2F)cc1	14	-6	-4	-13	-1	14
O=C(Nc1ccc(N2CCN(C(=O)c3cccs3)CC2)cc1)c1ccc(Br)o1	/	/	62	/	/	8
COc1ccc(NC(=O)Nc2ccc3c(c2)C(=O)N([C@H](C)CO)C[C@H](C)[C@@H](CN(C)S(=O)(=O)c2ccc(OC)cc2)O3)cc1	/	/	-4	/	-12	18
CCOc1ccccc1NC(=O)CCn1ccnc1	/	-6	3	-3	-4	-19
O=C(c1ccc2c(c1)OCCO2)C1CCN(C(=O)c2ccc(F)c(F)c2)CC1	57*	3	13	-11	-8	-4
COc1ccc(Nc2nnc(SCC(=O)/C=C3/N(C)c4ccccc4C3(C)C)s2)cc1	96*	13	62	18	29	15
O=S(=O)(c1cccc(Br)c1)N1CCN(c2ccnc3cc(Cl)ccc23)CC1	/	25	44	17	28	30
O=C(CSc1nnc(-c2cccnc2)n1Cc1ccccc1)NCc1ccccc1	-4	-2	-1	-2	-6	3
Oc1ccccc1N1CCN(c2ncnc3scc(-c4ccc(F)cc4)c23)CC1	/	3	15	26	16	39
